Published values collected from several papers.
Protocols differ between the studies behind these lines.

Compound	assay	system	conditions	measurement	result
CNS(=O)(=O)c1ccc(Nc2ncc3cc(Cl)c(=O)n(C4CCCC4)c3n2)c(C)c1	–	rat, plasma	intravenous, 2 mg/kg	Vd	4 L/kg
CCCN(CCC)CCOc1ccc2c(=O)c3c([nH]c2c1)CCCC3	metabolic stability	mouse, liver microsomes	1 µM, pH 7.4	microsomal CLint	51.9 µL/min/mg
CNS(=O)(=O)c1ccc(Nc2ncc(C(F)(F)F)c([C@H]3CC[C@@](C)(O)CC3)n2)c(C)c1	–	rat, plasma	intravenous, 2 mg/kg	Vd	1 L/kg
O=c1c2c([nH]c3ccc(Oc4ccc(OC(F)(F)F)cc4)cc13)CCCC2	metabolic stability	mouse, liver microsomes	1 µM, pH 7.4	microsomal CLint	39 µL/min/mg
CNCCNC(=O)c1cc(C(C)C)nc2c1cnn2C(C)C	metabolic stability	mouse, liver microsomes	–	scaled CLint	694 mL/min/kg
CC1(C)NC(=O)N(c2ccc(F)c(S(C)(=O)=O)c2)C1=O	metabolic stability	mouse, liver microsomes	–	microsomal CLint	< 7 µL/min/mg
Cc1cc(S(=O)(=O)NC2CC(N3CCN(CC4CCN(c5ccc(NC6CCC(=O)NC6=O)cc5C)CC4)CC3)C2)ccc1Nc1ncc(C(F)(F)F)c(N2CCC[C@](C)(O)C2)n1 (some centres unmarked)	–	rat, plasma	intravenous, 2 mg/kg	Vd	9 L/kg
CN(C)CCOc1ccc2c(=O)c3c([nH]c2c1)CCCC3	metabolic stability	mouse, liver microsomes	1 µM, pH 7.4	microsomal CLint	40.4 µL/min/mg
CNS(=O)(=O)c1ccc(Nc2ncc(C(F)(F)F)c(N3CCC(C)(O)CC3)n2)c(C)c1	–	rat, plasma	intravenous, 2 mg/kg	Vd	3 L/kg
CC(C)n1ncc2c(C(=O)NCC(C)(C)N(C)C)cc(C3CC3)nc21	metabolic stability	mouse, liver microsomes	–	scaled CLint	120 mL/min/kg
CCCCN(CCCC)CCCOc1ccc2c(=O)c3c([nH]c2c1)CCCC3	metabolic stability	mouse, liver microsomes	1 µM, pH 7.4	microsomal CLint	36.2 µL/min/mg
O=C1NC(CF)(CF)C(=O)N1c1ccc(F)c(C(F)(F)F)c1	metabolic stability	mouse, liver microsomes	–	microsomal CLint	< 7 µL/min/mg
CC(C)n1ncc2c(C(=O)NCC3(F)CNC3)cc(C3CC3)nc21	metabolic stability	mouse, liver microsomes	–	scaled CLint	78.2 mL/min/kg
C[C@H]1Oc2cc(cnc2N)-c2c(nn(C)c2C#N)CN(C)C(=O)c2ccc(F)cc21	–	male Sprague-Dawley rat, plasma	oral, 10 mg/kg, single dose	Vd/F	37 L/kg
